From the RNAGym collection of RNA variant scans (doi:10.1126/science.aae0568)
Fewer inactive variants are shown than the library holds.

B1: tRNA (parent)
chain: GUUCCGUUGGCGUAAUGGUAACGCGUCUCCCUCCUAAGGAGAAGACUGCGGGUUCGAGUCCCGUACGGAACG

Variants of: B1
Assay: yeast fitness relative to wild type (ratio to wild type); higher = fitter; tRNA-Arg(CCU), competitive growth, 37 C, YPD
Procedure, shortened: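 Variants of the tRNA-Arg(CCU) gene, chemically synthesised with a 3% per-site mutation rate at 69 sites, were placed at the native genomic locus in Saccharomyces cerevisiae. The pooled strains were competed in YPD at 37°C for 24 hours in six parallel replicates. Gene amplicons from the start population and from each end population were read by 100-nucleotide paired-end sequencing. Darwinian fitness relative to wild type came from changes in genotype frequencies; genotypes needed ≥ 100 starting reads, and estimates < 0.5 were set to 0.5.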

Variant	yeast fitness
U3G C11U U64C	≤ 0.5
U3C G12A A45U C55U	≤ 0.5
U3C U32G C61A C62A	0.53
U3C U35C A57G	0.541
U3C C31U C46A	0.79
U3C G12A G25A	0.992
U3G C46A	0.802
U3G C46U	0.903
U3C U7A C29A G58A C61G A70U	0.531
U3C U32C A65U G68A	≤ 0.5
U3C G18C C30U A36U C55A	≤ 0.5
U3G C33U A42G C61A	0.538
U3C G12A U13C A37C A45U G48C	≤ 0.5
U3C C31G C34U G38A	≤ 0.5
U3C G12A A14U U54A A57U	≤ 0.5
U3C U7A C27A	≤ 0.5
U3C U8A C66A	0.529
U3G A45C G63A A69U	0.831
U3C G56A C60A	0.568
U3C C62A	0.865
U3G C31A G50A G67A	≤ 0.5
U3C G68U	0.857
U3G C30U G48A	≤ 0.5
U3C C22G C27A C49U	≤ 0.5

Variant	yeast fitness
U3C G6A G18C C30U C31U A65U	≤ 0.5
U3C C31U U54A	0.583
U3C G6C A14U G25A G38A U47A C60G	0.558
U3C C11G C24G U54G	≤ 0.5
U3C C11U C22A C29G C33U U64C A70C	≤ 0.5
U3C G56A A69C	0.802
U3G C5U U26A	≤ 0.5
U3C G10C A20C G56C	0.577
U3C C27G C33A C66G G67C	≤ 0.5
U3C G17A U54C	≤ 0.5
U3C C22G G67U	0.538
U3C C34U G41C C49U G58A U64A	≤ 0.5
U3G C4A G6A U35C	≤ 0.5
U3C U16G U19A A43U A57U	≤ 0.5
U3G A69C	0.867
U3G C5U G10A C31U G41C A43C	≤ 0.5
U3C U16C G44A A45U C60A	≤ 0.5
U3G C4U C22A	≤ 0.5
U3G C4U U35A G58A G67A	≤ 0.5
U3C G6A G18C C30U C31U G48A C55G A65U	≤ 0.5
U3G A40U A45U	0.585
U3G C5U G39C U47A	0.538
U3C C11A C27G C33A A43C C46A	0.687
U3C G10A C22A C24G	≤ 0.5

Variant	yeast fitness
U3C G25A A37U	0.574
U3G C5U U26A G38A C62U A70U	≤ 0.5
U3C G39A	0.898
U3C C27U	0.941
U3C C49G	0.943
U3C U7A A42C C49U C55U	≤ 0.5
U3C C11U A65G	0.732
U3G C62G	0.739
U3C C11U G17C C22A C24G U28C C33A	≤ 0.5
U3C C55G U64A	0.563
U3C C27U C62U	0.617
U3C C55U G58A	0.508
U3C U26C G44C U54A	≤ 0.5
U3G C24U C27G C30A A65U A69U	≤ 0.5
U3C C30A	1.06
U3C C24A A43G G52A G58A	≤ 0.5
U3G A15U A36G	≤ 0.5
U3C U8A U19A	0.63
U3C U19A C27U	0.696
U3C G50A A65U	0.652
U3C C30G U64A A70C	≤ 0.5
U3C G6C C46A	0.645
U3G C5U G10A G18C C24U A45C	0.553
U3C G9A C34G A42G C49G C62U A69C	≤ 0.5

Variant	yeast fitness
U3G C5G C11U C29U U32C	≤ 0.5
U3C C31U C62U	0.804
U3C G12A C33G A42C A65G	≤ 0.5
U3C U13A A20C C30A C31A U54A C55U	≤ 0.5
U3C U13A C31U G41A	0.524
U3C U19A C22U	0.558
U3G A37G	0.724
U3C C22G G52C G67C	≤ 0.5
U3C G6A G23C C49G U53G A57G	≤ 0.5
U3G C55A	0.644
U3G A43G A65U	0.701
U3C G12A A37C A45U G48C G50A	≤ 0.5
U3C C31U C34U U35A U53A G58A G68A	≤ 0.5
U3C G18A C31G	≤ 0.5
U3C U19A C27G C62U	≤ 0.5
U3G C11U G68A	≤ 0.5
U3C C22G	0.859
U3C C11G A57G	≤ 0.5
U3C G25C G48A	0.598
U3C C30A C31G C49A C60U G67A	≤ 0.5
U3C C30U G44A	0.566
U3G C24U G58A U59A A65U	0.514
U3C C46A G48A	0.877
U3G C5G C11U C29U U32C C60U	≤ 0.5

Variant	yeast fitness
U3C C11A U32G C61A C62A	0.587
U3C C55A C60A	≤ 0.5
U3C C31U A45U	0.718
U3C C5G U28G C31U G51A U54A U59A	≤ 0.5
U3C C30A C31U	0.747
U3C G56A	1.03
U3C G50A A57G	0.632
U3C C24G C49U C55G G58A	0.576
U3C G9C C11U U19C C30G A43C	≤ 0.5
U3C U32C C33U A42U	0.563
U3C C49G G63C	0.617
U3C C33A C61G	0.731
U3C G23A U28G	≤ 0.5
U3C U7A	0.772
U3C U8A G25A A45G	0.578
U3C C24U C46U C62U	≤ 0.5
U3G C5G G10A C30A C31G C49A C60U G67A	0.572
U3G A21G A57C	≤ 0.5
U3C G6A U16C G17A	≤ 0.5
U3G C22A C24U U35G A45U A65U A70U	≤ 0.5
U3C C27G C49A	≤ 0.5
U3C U8A A15C C31G C49U A57U G67C	≤ 0.5
U3C C27U G48A C55A G63A	≤ 0.5
U3C C49G A65U	0.658

Variant	yeast fitness
U3G A40G C46A	0.665
U3G C5U U26A A45C U59C	≤ 0.5
U3C U32G A40C G41A	≤ 0.5
U3C G18A	0.916
U3C U26C C30U A37G C61A	≤ 0.5
U3C U16C C30G C31G A37U G56C	≤ 0.5
U3G C11U U35A G38A C66U	≤ 0.5
U3C U19C C34U U53C	≤ 0.5
U3C C31A A42G A43G G68C	≤ 0.5
U3C C22G A70C	0.679
U3C G6A C29G G58A	≤ 0.5
U3G C11U	0.748
U3G C11G	0.556
U3C C11U C27G G52A	≤ 0.5
U3C G25A A45G	0.59
U3C C29U C30G G39C C60A	≤ 0.5
U3C G23C C30A A36G G38C	≤ 0.5
U3C C5U C24U A42C A57U	≤ 0.5
U3G C5U G10A C55U	≤ 0.5
U3C U7A G44C C61U C62U G63C C66U A69G	≤ 0.5
U3C G9A U28G	0.59
U3C U7G G38C	≤ 0.5
U3C C31U G50A G58C C66U	≤ 0.5
U3G C30G C49U	≤ 0.5

Variant	yeast fitness
U3C C11U G56A	0.742
U3C C27U C46A G50A C62U	0.595
U3C C11A G25A C46G A57U	0.504
U3C G10C C33U A40C	≤ 0.5
U3G A37U U54C G58A C66U	≤ 0.5
U3C C11U C61G A65C	≤ 0.5
U3C G12A C30U C46G	≤ 0.5
U3G A15G A21U C24U G38A C61G C66U A69U	≤ 0.5
U3C C31U G39A G44A C61U	≤ 0.5
U3C G18A U53A U54G	0.544
U3C C29U G58C	0.58
U3G A20C	0.987
U3C G17C	0.78
U3C U19G C27G C33G U53G	0.578
U3C U8G U32A C33G C62U A65G	≤ 0.5
U3C C24U G56A	0.757
U3C G52A	0.743
U3G C31A G41A	≤ 0.5
U3C C30U A42G G58C	≤ 0.5
U3C C33G A69C	0.621
U3C G18A C31A G56C A69C	≤ 0.5
U3G C11G C34U C55U	≤ 0.5
U3C C11A C27G C33A A43C C46A C62A C66U	≤ 0.5
